Values after ≈ are worked out from the molar mass of the structure shown.
How the values were obtained:
[1] = biological target: T1, Metabotropic glutamate receptor 5 (Homo sapiens, UniProt P41594); test: Negative allosteric modulation of human recombinant mGluR5 expressed in HEK293 cells expressing GLAST assessed as inhibition of DHPG-induced intracellular Ca2+ level after 30 mins by FLIPR assay
Target sequence in this assay (P41594 whole entry): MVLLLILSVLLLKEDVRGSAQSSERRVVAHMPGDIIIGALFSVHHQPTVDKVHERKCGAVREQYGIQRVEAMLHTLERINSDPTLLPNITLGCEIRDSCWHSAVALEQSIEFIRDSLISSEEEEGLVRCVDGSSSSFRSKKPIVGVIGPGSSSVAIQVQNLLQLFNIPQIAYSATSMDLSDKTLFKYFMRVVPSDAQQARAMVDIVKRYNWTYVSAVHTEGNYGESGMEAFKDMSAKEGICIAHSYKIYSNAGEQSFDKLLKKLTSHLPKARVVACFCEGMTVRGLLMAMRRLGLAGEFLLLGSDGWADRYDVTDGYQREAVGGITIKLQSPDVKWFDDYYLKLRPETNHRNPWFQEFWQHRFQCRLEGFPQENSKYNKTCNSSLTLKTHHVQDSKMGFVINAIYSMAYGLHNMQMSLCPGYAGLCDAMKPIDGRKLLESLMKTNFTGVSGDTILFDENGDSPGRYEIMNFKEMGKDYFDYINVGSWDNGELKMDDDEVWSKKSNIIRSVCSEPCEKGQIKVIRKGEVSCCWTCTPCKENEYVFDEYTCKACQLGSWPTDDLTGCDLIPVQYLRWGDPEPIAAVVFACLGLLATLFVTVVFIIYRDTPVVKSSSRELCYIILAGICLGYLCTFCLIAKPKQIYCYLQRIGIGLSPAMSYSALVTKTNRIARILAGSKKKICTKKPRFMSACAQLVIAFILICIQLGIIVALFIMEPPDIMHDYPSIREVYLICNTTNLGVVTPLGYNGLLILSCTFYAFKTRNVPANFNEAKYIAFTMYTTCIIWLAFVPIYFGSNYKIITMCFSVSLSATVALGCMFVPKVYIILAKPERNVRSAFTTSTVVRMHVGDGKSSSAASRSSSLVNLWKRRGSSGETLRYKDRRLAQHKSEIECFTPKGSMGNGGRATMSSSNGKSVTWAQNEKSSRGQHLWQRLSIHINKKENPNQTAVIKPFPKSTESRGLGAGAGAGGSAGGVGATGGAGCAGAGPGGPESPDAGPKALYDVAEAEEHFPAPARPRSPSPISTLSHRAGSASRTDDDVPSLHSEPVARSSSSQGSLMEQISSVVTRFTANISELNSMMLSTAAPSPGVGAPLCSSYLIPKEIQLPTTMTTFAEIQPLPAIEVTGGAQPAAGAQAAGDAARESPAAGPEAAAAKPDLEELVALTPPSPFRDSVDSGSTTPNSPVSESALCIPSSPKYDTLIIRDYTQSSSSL

[2] = biological target: T1, Metabotropic glutamate receptor 5; test: Binding affinity to human mGluR5 expressed in HEK293 cell membranes expressing GLAST after 1 hr by scintillation counter in absence of MPEP
Method in brief: (§1)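 [3H]AZD9272 equilibrium saturation binding on membranes from human mGluR5-GHEK cells (HEK293 stably expressing glutamate/aspartate transporter), run without MPEP or with 10 or 20 nM MPEP; filtration termination; Kd and Bmax (pmol/mg protein) derived per assay, three separate assays.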
Target sequence in this assay (P41594 whole entry): as above

[3] = biological target: T1, Metabotropic glutamate receptor 5; test: Binding affinity to human mGluR5 expressed in HEK293 cell membranes expressing GLAST after 1 hr by scintillation counter in presence of 10 nM MPEP; method in brief: as §1
Target sequence in this assay (P41594 whole entry): as above

[4] = biological target: T1, Metabotropic glutamate receptor 5; test: Binding affinity to human mGluR5 expressed in HEK293 cell membranes expressing GLAST after 1 hr by scintillation counter in presence of 20 nM MPEP; method in brief: as §1
Target sequence in this assay (P41594 whole entry): as above

Brain = test: Drug uptake in Sprague-Dawley rat brain at 10 and 30 nmol/kg, iv administered as infusion after 5 mins by autoradiographic analysis; type: ADME, organism-based; details: in vivo
Method in brief: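 Rats were dosed intravenously with [3H]AZD9272 at 10 or 30 nmol/kg. Five minutes later, brains were removed and sectioned sagittally. Radiolabel distribution was assessed by conventional autoradiography.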

[5] = biological target: T1, Metabotropic glutamate receptor 5; test: Binding affinity to human mGluR5 expressed in HEK293 cell membranes expressing GLAST by scintillation counting
Target sequence in this assay (P41594 whole entry): as above

[6] = biological target: Metabotropic glutamate receptor 5 (Rattus norvegicus, UniProt P31424); test: Binding affinity to mGluR5 in Sprague-Dawley rat striatum after 60 mins by autoradiographic analysis
Sequence of Metabotropic glutamate receptor 5 (Rattus norvegicus, UniProt P31424) (P31424 whole entry): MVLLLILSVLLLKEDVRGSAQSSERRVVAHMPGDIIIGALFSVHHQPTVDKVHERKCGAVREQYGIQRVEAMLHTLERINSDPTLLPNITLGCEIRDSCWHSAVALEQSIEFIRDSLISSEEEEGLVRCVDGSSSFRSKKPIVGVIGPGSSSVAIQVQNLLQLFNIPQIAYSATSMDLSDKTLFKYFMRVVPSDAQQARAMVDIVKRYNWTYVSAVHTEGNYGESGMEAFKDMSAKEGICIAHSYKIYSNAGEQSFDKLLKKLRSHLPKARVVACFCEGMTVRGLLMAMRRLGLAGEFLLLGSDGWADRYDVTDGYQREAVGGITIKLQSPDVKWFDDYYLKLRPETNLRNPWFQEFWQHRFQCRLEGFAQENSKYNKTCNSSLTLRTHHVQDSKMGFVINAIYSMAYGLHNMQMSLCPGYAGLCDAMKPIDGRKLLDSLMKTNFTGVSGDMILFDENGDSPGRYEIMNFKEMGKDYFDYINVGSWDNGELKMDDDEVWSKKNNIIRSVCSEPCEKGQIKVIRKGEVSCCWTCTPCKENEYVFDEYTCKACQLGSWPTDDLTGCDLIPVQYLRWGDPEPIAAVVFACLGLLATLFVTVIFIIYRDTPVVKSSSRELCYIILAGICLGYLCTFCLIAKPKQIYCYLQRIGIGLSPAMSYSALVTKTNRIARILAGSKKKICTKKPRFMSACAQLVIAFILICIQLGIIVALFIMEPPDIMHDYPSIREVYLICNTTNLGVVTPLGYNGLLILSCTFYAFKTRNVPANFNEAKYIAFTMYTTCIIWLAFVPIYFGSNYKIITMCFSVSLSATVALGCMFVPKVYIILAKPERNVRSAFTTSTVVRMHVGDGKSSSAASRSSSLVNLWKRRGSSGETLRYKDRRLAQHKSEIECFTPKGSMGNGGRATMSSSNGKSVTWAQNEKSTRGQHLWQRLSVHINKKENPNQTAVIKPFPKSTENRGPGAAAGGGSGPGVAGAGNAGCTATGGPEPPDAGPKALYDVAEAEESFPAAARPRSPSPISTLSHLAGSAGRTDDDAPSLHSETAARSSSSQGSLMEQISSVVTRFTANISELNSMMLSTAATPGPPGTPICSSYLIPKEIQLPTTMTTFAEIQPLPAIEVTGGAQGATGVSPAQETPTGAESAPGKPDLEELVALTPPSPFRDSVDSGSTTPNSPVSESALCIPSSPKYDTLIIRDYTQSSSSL

[7] = biological target: T1, Metabotropic glutamate receptor 5; test: Binding affinity to human mGluR5 expressed in HEK293 cell membranes expressing GLAST assessed as per mg of protein after 1 hr by scintillation counter
Target sequence in this assay (P41594 21-1212 limits assumed): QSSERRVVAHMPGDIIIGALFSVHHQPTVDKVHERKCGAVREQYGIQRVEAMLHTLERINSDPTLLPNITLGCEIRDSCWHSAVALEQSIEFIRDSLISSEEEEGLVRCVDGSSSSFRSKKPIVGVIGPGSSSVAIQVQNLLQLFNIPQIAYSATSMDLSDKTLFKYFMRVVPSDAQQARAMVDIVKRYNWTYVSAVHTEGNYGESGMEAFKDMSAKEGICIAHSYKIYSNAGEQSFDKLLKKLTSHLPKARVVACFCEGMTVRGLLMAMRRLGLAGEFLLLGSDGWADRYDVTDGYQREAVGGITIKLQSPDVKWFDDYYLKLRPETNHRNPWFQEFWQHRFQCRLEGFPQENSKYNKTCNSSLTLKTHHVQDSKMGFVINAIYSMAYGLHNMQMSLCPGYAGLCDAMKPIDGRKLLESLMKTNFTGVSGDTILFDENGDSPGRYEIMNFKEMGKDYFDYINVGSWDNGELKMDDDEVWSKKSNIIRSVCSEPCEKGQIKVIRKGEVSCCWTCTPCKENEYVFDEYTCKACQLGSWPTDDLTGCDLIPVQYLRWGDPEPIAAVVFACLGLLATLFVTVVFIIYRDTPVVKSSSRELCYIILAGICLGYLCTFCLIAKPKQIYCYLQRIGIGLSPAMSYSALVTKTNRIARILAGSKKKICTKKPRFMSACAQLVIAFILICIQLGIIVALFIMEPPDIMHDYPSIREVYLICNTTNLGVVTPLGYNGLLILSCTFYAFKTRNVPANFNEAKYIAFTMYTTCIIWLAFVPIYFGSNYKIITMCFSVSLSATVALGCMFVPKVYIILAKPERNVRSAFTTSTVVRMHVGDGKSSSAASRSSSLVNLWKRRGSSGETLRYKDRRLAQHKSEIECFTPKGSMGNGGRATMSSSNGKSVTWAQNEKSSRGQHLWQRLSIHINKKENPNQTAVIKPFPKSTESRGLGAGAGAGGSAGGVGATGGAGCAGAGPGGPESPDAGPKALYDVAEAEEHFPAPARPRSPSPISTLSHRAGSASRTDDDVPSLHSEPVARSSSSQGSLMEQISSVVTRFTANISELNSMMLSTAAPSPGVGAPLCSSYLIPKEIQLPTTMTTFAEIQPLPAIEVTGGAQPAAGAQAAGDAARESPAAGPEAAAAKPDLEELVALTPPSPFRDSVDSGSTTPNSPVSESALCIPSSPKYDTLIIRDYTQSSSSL

[8] = Equilibrium solubility of the compound […]; type: physicochemical
Method in brief: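 Solubility was measured by a dried-DMSO rapid-throughput method.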

[9] = Intrinsic clearance in rat liver microsomes; type: ADME, Microsome; details: read-out: CLH
Method in brief: (§2)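 Intrinsic clearance was determined in human or rat microsomes and expressed per min per mg protein.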

[10] = Intrinsic clearance in human liver microsomes; type: ADME, Microsome; details: read-out: CLH; method in brief: as §2

SMILES	IC50 [1]	further results
NC(=O)c1ccccc1-c1nc(-c2ccccn2)no1	3300 nM	–
COc1cccc(-c2nc(-c3ccccn3)no2)c1	540 nM	–
[3H]c1c(F)cc(-c2nc(-c3ccc(F)cn3)no2)cc1C#N	–	Kd [2]: 3.8 nM; Kd [3]: 5.5 nM; Kd [4]: 7.2 nM; Drug uptake (Brain): Active; Kd [5]: 2.8 nM; Kd [6]: 9.4 nM
Clc1ccc(-c2nc(-c3ccccn3)no2)cc1	> 10000 nM	–
Clc1ccc(-c2nc(-c3ccccn3)no2)cc1Cl	> 10000 nM	–
Cc1cccc(C#Cc2ccccc2)n1	–	Bmax [7]: 4.4 pmol
Clc1ccc(-c2nc(-c3ccccn3)no2)c(Cl)c1	1700 nM	–
Fc1cccc(-c2nc(-c3ccccn3)no2)c1	845 nM	–
FC(F)(F)Oc1cccc(-c2nc(-c3ccccn3)no2)c1	700 nM	–
N#Cc1cc(F)cc(-c2nc(-c3ncccn3)no2)c1	1100 nM	–
FC(F)(F)c1cc(-c2nc(-c3ccccn3)no2)cc(C(F)(F)F)c1	> 10000 nM	–
N#Cc1cc(F)cc(-c2nc(-c3cnccn3)no2)c1	4700 nM	–

Further compounds by falling IC50 [1], results first:

IC50 [1]	SMILES	further results
443 nM	Cc1cccc(-c2nc(-c3ccccn3)no2)c1	–
436 nM	Clc1ccccc1-c1nc(-c2ccccn2)no1	–
274 nM	Clc1cccc(-c2nc(-c3ccccn3)no2)c1Cl	–
236 nM	O=[N+]([O-])c1cccc(-c2nc(-c3ccccn3)no2)c1	–
176 nM	N#Cc1cc(C#N)cc(-c2nc(-c3ccccn3)no2)c1	–
154 nM	Fc1cc(F)cc(-c2nc(-c3ccccn3)no2)c1	–
142 nM	Clc1cc(Cl)cc(-c2nc(-c3ccccn3)no2)c1	–
118 nM	Brc1cccc(-c2nc(-c3ccccn3)no2)c1	–
116 nM	Clc1cccc(-c2nc(-c3ccccn3)no2)c1	–
61 nM	N#Cc1cc(F)cc(-c2ccc(-c3ccccn3)o2)c1	–
25 nM	N#Cc1cc(F)cc(-c2nc(-c3ccccn3)no2)c1	solubility [8]: 78.1 µM (≈ 20.8 µg/mL); microsomal CLint [9]: 29 µL/min/mg; microsomal CLint [10]: 92 µL/min/mg
23 nM	N#Cc1cc(F)cc(-c2noc(-c3ccccn3)n2)c1	–
22 nM	N#Cc1cc(F)cc(-c2nc(-c3ccccn3)co2)c1	–

Source: ChEMBL document CHEMBL2163282, “Discovery and characterization of AZD9272 and AZD6538-Two novel mGluR5 negative allosteric modulators selected for clinical development” (Bioorg Med Chem Lett, 2012)
